Results on 22 compounds are retold here after ChEMBL document CHEMBL4261550, “Triazolopyrimidines identified as reversible myeloperoxidase inhibitors” (Medchemcomm, 2017).

Active and inactive are the calls of the source. No cut-off for these calls is given here.

Data set [1] addresses T1, Myeloperoxidase (Homo sapiens, UniProt P05164).
T1 sequence (P05164 whole entry): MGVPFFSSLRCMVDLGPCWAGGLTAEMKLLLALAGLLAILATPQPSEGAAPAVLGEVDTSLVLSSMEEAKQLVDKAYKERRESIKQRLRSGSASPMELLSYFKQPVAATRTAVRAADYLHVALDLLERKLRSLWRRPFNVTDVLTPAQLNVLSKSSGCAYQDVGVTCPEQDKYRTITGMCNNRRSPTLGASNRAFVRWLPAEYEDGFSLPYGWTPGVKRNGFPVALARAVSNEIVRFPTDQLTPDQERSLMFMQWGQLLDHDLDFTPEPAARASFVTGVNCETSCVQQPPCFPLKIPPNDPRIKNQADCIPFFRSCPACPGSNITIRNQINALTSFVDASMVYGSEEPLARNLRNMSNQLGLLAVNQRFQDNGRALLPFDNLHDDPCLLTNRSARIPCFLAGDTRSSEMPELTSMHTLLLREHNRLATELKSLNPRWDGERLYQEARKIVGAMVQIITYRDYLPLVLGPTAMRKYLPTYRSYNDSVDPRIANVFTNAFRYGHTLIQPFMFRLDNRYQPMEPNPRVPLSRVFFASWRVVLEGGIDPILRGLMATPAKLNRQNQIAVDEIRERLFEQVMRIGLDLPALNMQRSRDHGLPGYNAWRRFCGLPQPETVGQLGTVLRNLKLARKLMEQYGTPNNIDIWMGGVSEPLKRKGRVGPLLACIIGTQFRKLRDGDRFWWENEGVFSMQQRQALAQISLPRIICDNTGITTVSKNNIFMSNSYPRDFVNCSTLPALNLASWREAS
Put plainly: Inhibition of human MPO assessed as reduction in enzyme-mediated chlorination by measuring reduction in HOCl formation preincubated for 10 mins followed by H2O2/NaCl addition and measured at 30 secs time interval for 5 mins by APF dye based fluorescence assay.

In data set [2] the target is T2, Myeloperoxidase (Homo sapiens) (UniProt P05164).
T2 sequence (whole entry): T1 sequence (P05164 whole entry)
Put plainly: Irreversible inhibition of human MPO peroxidase activity at 20 nM preincubated for up to 30 mins followed by H2O2 addition and 2 to 10 times compound dilution measured at 30 secs time interval for 5 mins by amplex red reagent based fluorescence assay. The essentials:
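MPO (20 nM, phosphate buffer) was preincubated with inhibitor and 100 nM H2O2 for 2, 10, 20 and 30 min. Inhibitor was at 5x–10x the Amplex Red IC50 when that IC50 was > 1 μM, or 2–10x the enzyme concentration when it was < 1 μM. Controls were peroxide with 0.2% DMSO, and 4-hydroxybenzoic acid hydrazide. Unbound inhibitor was removed on a G50 spin column. Flow-through was assayed by Amplex Red, and the initial rate gave % activity remaining versus control. Runs were repeated with 100 mM NaCl and 150 μM L-methionine.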

Data set [3] can be described thus: Hypochlorus scavenging activity at 10 uM in presence of sodium hypochlorite after 15 mins by APF dye based fluorescence assay relative to control. The data set is classed as functional. The essentials:
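NaOCl-scavenger counterscreen in 1536-well format: 50 μM NaOCl in place of MPO with APF reagent, compound 10 μM final; fluorescence intensity read after 15 min incubation; ≥20% loss of fluorescence flagged as interference.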

Data set [4] has as its target T1, Myeloperoxidase. Put plainly: Inhibition of human MPO peroxidase activity in presence of H2O2 measured at 30 secs time interval for 5 mins by amplex red reagent based fluorescence assay.
In data set [5] the target is T2, Myeloperoxidase (Homo sapiens). Put plainly: Inhibition of human MPO assessed as reduction in enzyme-mediated chlorination by measuring reduction in HOCl formation at 10 uM preincubated for 10 mins followed by H2O2/NaCl addition and measured at 30 secs time interval for 5 mins by APF dye based fluorescence assay relative to control. The essentials: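 HTS APF chlorination, 1536-well: 1.75 nM human MPO with 20 μM H2O2 final, compound 10 μM final, preincubated 10 min; APF reagent added, fluorescence 485/535 nm read every 30 s for 5 min; slope normalized to DMSO (0%) and no-MPO wells (100% inhibition).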

Data set [6] shares this target. Nature of the data set: Substrate activity at human MPO assessed as reversion of enzyme to resting state at 80 uM in presence of H2O2 by stopped flow assay. In outline: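 Stopped-flow at 25 °C: syringe 1 with 2 μM MPO and 5 μM H2O2 in phosphate buffer, syringe 2 with inhibitor and 5 μM H2O2; equal volumes rapidly mixed, spectra acquired in PDA mode to follow several MPO species; representative of numerous replicates.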

Data set [7] in a line: Redox activity assessed as conversion of resazurin reagent to resorufin at 10 uM after 30 mins by fluorescence assay relative to control. The data set is classed as physicochemical. To be noted: 0.5 h. In outline: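 Redox counterscreen: compound 10 μM final incubated with 5 μM resazurin reagent (final) 30 min; fluorescence intensity read; normalized to a reactive styrylpyrimidotriazinedione standard at 10 μM as 100%.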

Data set [8] concerns the target T1, Myeloperoxidase. Put plainly: Inhibition of human MPO assessed as reduction in enzyme-mediated chlorination by measuring reduction in HOCl formation in presence of H2O2/NaCl measured at 30 secs time interval for 5 mins by APF dye based fluorescence assay.
Data set [9] deals with T2, Myeloperoxidase (Homo sapiens). Nature of the data set: Ratio of IC50 for human MPO chlorination preincubated for 10 mins to IC50 for human MPO chlorination without preincubation.
Data set [10] has as its target T1, Myeloperoxidase. Nature of the data set: Inhibition of MPO in human neutrophils assessed as reduction in PMA-stimulated HOCl production incubated for 3 mins and measured for 25 mins by luminol reagent based luminescence assay. The essentials: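 Neutrophils from healthy donors isolated by dextran sedimentation then Ficoll-Paque, resuspended in HBSS; 1.106 cells/mL stimulated with 100 nM PMA; inhibitor 22 μM down to 1 nM (1:3, 10 doses) in 10% ethanol/50% PEG/40% water, 3 min at rt; luminol 100 μM final, read 25 min at 37 °C; rate taken from initial linear region.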

A further data set deals with T3, Thyroid peroxidase (Homo sapiens, UniProt P07202).
T3 sequence (P07202 whole entry): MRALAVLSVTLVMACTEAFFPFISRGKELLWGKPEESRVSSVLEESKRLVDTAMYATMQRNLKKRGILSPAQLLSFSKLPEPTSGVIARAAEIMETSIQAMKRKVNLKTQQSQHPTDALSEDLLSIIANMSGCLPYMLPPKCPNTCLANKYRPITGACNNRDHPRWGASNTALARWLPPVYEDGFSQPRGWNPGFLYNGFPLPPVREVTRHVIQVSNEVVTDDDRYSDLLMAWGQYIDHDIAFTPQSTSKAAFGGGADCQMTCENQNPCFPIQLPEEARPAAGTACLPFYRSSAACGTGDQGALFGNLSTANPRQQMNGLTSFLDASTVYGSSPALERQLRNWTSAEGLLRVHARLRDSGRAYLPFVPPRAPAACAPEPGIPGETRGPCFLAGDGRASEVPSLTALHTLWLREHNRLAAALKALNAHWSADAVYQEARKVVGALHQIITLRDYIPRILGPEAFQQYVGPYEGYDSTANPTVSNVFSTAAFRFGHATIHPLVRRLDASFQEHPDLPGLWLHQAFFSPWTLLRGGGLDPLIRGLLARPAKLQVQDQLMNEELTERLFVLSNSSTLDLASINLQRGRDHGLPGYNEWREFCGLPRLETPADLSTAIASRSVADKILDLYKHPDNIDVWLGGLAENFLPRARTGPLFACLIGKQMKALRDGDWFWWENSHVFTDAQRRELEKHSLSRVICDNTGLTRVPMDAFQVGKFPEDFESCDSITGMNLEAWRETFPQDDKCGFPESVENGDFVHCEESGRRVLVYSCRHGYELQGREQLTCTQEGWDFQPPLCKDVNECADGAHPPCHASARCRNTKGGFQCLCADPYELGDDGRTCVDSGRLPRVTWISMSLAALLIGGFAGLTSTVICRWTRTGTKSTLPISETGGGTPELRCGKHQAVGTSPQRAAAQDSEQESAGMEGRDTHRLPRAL
Nature of the data set: Inhibition of recombinant human C-terminal His6-tagged TPO (15 to 839 residues) expressed in baculovirus infected insect cells assessed as reduction in H2O2-catalyzed 3,5-iodo tyrosine formation using 3-iodotyrosine and potassium iodide preincubated for 10 mins followed by 3,5-iodo tyrosine/potassium iodide/H2O2 addition and measured after 15 mins. In outline:
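TPO residues 15–839 with C-terminal His6, baculovirus/T. ni expressed, purified by Ni affinity, anion exchange and size exclusion; 4.0 nM in 100 mM KPi pH 7.4, 10 min rt preincubation with inhibitor; then 400 μM KI/240 μM 3-iodotyrosine mix and 20 μM H2O2 (added solutions); 3,5-iodotyrosine formation monitored.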

Broadly, the IC50 is the concentration needed to halve the response being measured. On to `Nc1nc(OCc2ccccc2F)c2nn[nH]c2n1`, for which, at Myeloperoxidase [1], the IC50 is 0.078 µM. As for `Nc1nc(OCc2ccccc2)c2cn[nH]c2n1`, the IC50 at Myeloperoxidase [1] was above 13 µM. On the same count and under the same terms, to `Nc1nc(OCc2ccccc2)c2[nH]c(O)nc2n1` belongs above 13 µM. The same measure, in the same setting: to `Nc1nc(OCc2ccccc2)c2[nH]cnc2n1` [6-O-BENZYLGUANINE] belongs above 13 µM. As a reminder, the inhibition is the percentage by which the read-out fell short of the control. Regarding `NNC(=O)c1ccc(O)cc1`, the inhibition result in data set [2] was “Active”. For the compound `N[C@@H](Cc1c[nH]c2ccccc12)C(=O)OCc1ccccc1`, the Activity in data set [3] is below 20%; in data set [7], “Not Active”. Besides, the IC50 on Myeloperoxidase [4] was above 13 µM; at Myeloperoxidase [1] it was 0.2 µM; at Myeloperoxidase [8], 0.11 µM. Besides, the inhibition in data set [5] was found to be 30%. Also, the outcome in data set [6] was Active. With `Nc1nc(OCc2cccc(Cl)c2)c2nn[nH]c2n1`, on Myeloperoxidase [1], the IC50 worked out at 0.2 µM. Consider `Cn1nnc2c(OCc3ccccc3)nc(N)nc21`, for which the IC50 at Myeloperoxidase [1] was above 13 µM. As for `Nc1nc(OCc2cccc(F)c2)c2nn[nH]c2n1`, the IC50 at Myeloperoxidase [1] came to 0.04 µM. In the case of `COc1cccc(COc2nc(N)nc3[nH]nnc23)c1`, the IC50 on Myeloperoxidase [1] stood at 0.49 µM. Regarding `Oc1nc(OCc2ccccc2)c2nn[nH]c2n1`, the IC50 at Myeloperoxidase [1] was above 13 µM. As for `c1ccc(COc2ncnc3[nH]nnc23)cc1`, the IC50 at Myeloperoxidase [1] is above 13 µM. Regarding `Nc1nc(OCc2ccc(C(F)(F)F)cc2)c2nn[nH]c2n1`, at Myeloperoxidase [1], the 50% inhibitory concentration (IC50) is 0.14 µM. On to `Cc1ccccc1COc1nc(N)nc2[nH]nnc12`, for which the IC50 at Myeloperoxidase [1] came to 0.47 µM. Still for that read-out and setting: to `Nc1nc(OCCc2ccccc2)c2nn[nH]c2n1` belongs 0.63 µM.

Turning to `Nc1nc(OCc2ccc(F)cc2)c2nn[nH]c2n1`, at Myeloperoxidase [1], the IC50 is 0.047 µM. `CCNc1nc(OCc2ccccc2)c2nn[nH]c2n1`: the IC50 at Myeloperoxidase [1] stood at 2.9 µM. On the same count and under the same terms, the value for `Nc1nc(OCc2cccc(OC(F)F)c2)c2nn[nH]c2n1` was 0.2 µM; that for `Nc1nc(OCc2ccccc2Cl)c2nn[nH]c2n1` was 0.18 µM. As for `Nc1nc(Oc2ccccc2)c2nn[nH]c2n1`, at Myeloperoxidase [1], the IC50 is above 13 µM. Regarding `O=c1[nH]c(=S)n(C[C@H]2CCCO2)c2nc[nH]c12`, the Activity was below 20% in [3] and “Not Active” in data set [7]. Moreover, the IC50 came out at 0.012 µM on Myeloperoxidase [4]; 0.009 µM at Myeloperoxidase [1]; 1 µM at Myeloperoxidase [10]; 3.9 µM at Thyroid peroxidase; 0.056 µM on Myeloperoxidase [8]. Moreover, in data set [9], the Ratio IC50 was found to be 6. Besides, in data set [5], the inhibition was found to be 30%.

In the case of `Cc1ccc(COc2nc(N)nc3[nH]nnc23)cc1`, on Myeloperoxidase [1], the IC50 is 0.51 µM.
